Assay results reported in ChEMBL document CHEMBL4433215, “SAR Studies and Biological Characterization of a Chromen-4-one Derivative as an Anti-Trypanosoma brucei Agent” (ACS Med Chem Lett, 2019).
Blank lines part the entries; values can stand above or below the compound they belong to.

Experiments:
[1] = Cytotoxicity against human THP1 cells by MTT assay; assay type: cell-based, THP-1
Trypanosoma brucei [2] = test: Antitrypanosomal activity against Trypanosoma brucei bloodstream form assessed as parasite growth inhibition at 10 uM after 72 hrs by resazurin dye-based assay relative to control; assay type: functional; conditions: read-out: GI
Summary of the method: (§1)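 T. brucei bloodstream forms were screened first. Compounds giving over 70% parasite growth inhibition then went to a full dose–response curve to derive EC50. Pentamidine was the reference.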

[3] = target: T1, Voltage-gated inwardly rectifying potassium channel KCNH2 (Homo sapiens, UniProt Q12809); test: Inhibition of human ERG at 10 uM after 2 hrs by fluorescence polarization assay
T1 sequence (Q12809 whole entry): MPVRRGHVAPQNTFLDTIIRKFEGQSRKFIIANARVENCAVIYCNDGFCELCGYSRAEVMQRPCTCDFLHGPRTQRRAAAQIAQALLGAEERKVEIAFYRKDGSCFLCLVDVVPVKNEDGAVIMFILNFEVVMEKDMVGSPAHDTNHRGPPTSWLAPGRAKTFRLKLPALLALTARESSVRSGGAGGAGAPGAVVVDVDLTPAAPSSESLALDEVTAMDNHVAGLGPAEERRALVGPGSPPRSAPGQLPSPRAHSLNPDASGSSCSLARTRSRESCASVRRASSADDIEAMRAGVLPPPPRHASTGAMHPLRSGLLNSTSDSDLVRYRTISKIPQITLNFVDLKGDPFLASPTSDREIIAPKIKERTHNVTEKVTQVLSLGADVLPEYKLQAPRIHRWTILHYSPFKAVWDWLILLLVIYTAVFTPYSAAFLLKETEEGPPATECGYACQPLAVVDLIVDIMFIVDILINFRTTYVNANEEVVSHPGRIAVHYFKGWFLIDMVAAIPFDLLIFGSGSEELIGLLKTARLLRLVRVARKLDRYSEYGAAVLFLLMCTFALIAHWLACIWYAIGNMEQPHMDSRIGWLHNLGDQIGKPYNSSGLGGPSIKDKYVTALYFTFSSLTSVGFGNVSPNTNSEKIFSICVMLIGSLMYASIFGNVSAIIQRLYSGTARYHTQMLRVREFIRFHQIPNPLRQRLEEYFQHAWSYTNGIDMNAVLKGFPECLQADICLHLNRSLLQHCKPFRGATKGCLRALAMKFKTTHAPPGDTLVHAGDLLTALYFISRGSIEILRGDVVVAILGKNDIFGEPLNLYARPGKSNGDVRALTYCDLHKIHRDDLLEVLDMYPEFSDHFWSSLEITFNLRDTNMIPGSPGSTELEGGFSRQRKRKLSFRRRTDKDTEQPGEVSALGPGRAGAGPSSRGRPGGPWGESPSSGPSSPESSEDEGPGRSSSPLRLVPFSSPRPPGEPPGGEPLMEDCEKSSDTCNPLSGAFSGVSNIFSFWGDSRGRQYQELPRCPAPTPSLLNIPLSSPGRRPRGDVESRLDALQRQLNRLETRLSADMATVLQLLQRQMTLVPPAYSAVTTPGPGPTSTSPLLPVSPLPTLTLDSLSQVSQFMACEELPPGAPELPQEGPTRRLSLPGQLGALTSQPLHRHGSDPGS
Summary of the method: (§2)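 Single-concentration screen at 10 μM within an early in vitro ADME-tox panel, covering cytotoxicity in A549 cells and hERG inhibition.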

786-0 = test: Mitochondrial toxicity in human 786-O cells at 10 uM after 6 hrs by MitoTracker Red chloromethyl-X-rosamine based assay; assay type: cell-based; conditions: 786-0, 6 h
Trypanosoma brucei [4] = test: Antitrypanosomal activity against Trypanosoma brucei bloodstream form after 72 hrs by resazurin dye-based assay relative to control; assay type: functional, organism-based; summary of the method: as §1
[5] = Selectivity index, ratio of CC50 for cytotoxicity against human THP1 cells to EC50 for antitrypanosomal activity against Trypanosoma brucei bloodstream form; assay type: toxicity, cell-based; conditions: read-out: Ratio CC50/EC50
[6] = Cytotoxicity against human A549 cells assessed as cell growth at 10 uM after 48 hrs by cell-titer-Glo assay relative to control; assay type: cell-based; conditions: read-out: Activity; summary of the method: as §2
[7] = Total AUC in BALB/c mouse at 1 mg/kg, iv by LC-MS/MS analysis; assay type: ADME, organism-based; parameters: dose 1 mg/kg, time AUCmax, route intravenous; conditions: in vivo
Summary of the method: (§3)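 BALB/c mice were dosed IV at 1 mg/kg or orally at 20 mg/kg. Plasma Cmax, Tmax, total AUC and half-life were determined for each route.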

[8] = Aggregation behavior in phosphate buffer at pH 8 assessed as dimerization equilibrium constant at 1.25 uM to 11.25 uM by UV-visible spectrophotometry; assay type: physicochemical; conditions: pH 8, 1.25 µM
Summary of the method: (§4)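 Compound in aqueous phosphate buffer, pH 8, at 1.25 to 11.25 μM. Absorption and fluorescence emission spectra were recorded without and with human serum albumin (HSA), with HSA added stepwise. The monomer/dimer equilibrium constant was obtained by fitting the absorption data at 20 °C.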

Cytochrome P450 1A2 = target: T2, Cytochrome P450 1A2 (Homo sapiens, UniProt P05177); test: Inhibition of recombinant human microsomal CYP1A2 expressed in baculovirus infected BTI-TN-5B1-4 cell microsomes using CYP/Luciferin as substrate pre-incubated for 30 mins followed by NADPH regeneration mixture addition and measured after 30 mins by Promega P450-Glo assay; assay type: ADME
T2 sequence (P05177 whole entry): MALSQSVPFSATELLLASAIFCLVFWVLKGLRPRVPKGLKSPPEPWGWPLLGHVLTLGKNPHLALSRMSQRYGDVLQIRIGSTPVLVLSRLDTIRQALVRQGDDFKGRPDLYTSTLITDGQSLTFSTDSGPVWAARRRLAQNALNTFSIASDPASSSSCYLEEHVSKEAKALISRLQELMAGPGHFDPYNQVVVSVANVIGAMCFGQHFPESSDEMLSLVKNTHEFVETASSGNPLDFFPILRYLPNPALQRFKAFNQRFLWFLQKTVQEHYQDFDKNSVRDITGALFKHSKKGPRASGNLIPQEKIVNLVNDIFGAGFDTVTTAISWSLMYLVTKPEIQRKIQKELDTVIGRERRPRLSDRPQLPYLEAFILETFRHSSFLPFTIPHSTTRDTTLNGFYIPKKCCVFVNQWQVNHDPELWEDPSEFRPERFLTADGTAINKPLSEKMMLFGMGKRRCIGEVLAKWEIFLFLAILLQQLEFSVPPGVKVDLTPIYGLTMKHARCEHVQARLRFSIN

Albumin [9] = target: T3, Albumin (Homo sapiens, UniProt P02768); test: Binding affinity to HSA assessed as absorption maxima for free monomer at 1.25 uM to 11.25 uM by UV-visible spectrophotometry; assay type: ADME; conditions: isolated protein; summary of the method: as §4
T3 sequence (P02768 whole entry): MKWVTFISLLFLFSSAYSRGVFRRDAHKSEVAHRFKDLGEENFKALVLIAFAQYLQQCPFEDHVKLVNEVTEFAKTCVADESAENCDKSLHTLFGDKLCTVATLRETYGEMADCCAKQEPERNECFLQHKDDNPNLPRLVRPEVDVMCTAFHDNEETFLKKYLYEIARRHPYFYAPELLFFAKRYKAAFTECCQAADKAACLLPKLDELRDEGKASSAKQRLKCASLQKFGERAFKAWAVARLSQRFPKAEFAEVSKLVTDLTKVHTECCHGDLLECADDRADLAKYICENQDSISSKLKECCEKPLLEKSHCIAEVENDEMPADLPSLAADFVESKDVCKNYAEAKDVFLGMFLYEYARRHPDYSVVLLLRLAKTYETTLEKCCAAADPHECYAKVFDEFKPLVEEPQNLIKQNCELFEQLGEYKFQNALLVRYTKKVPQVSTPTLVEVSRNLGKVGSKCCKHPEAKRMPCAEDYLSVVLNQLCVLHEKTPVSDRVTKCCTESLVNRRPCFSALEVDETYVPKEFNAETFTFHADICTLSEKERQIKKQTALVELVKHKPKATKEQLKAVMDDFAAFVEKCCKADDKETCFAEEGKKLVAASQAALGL

Albumin [10] = target: T3, Albumin; test: Binding affinity to HSA assessed as monomer/HSA equilibrium binding constant at 11.25 uM by spectroflurometry; assay type: ADME; conditions: isolated protein; summary of the method: as §4
[11] = target: T1, Voltage-gated inwardly rectifying potassium channel KCNH2; test: Inhibition of human ERG after 2 hrs by fluorescence polarization assay
[12] = Aggregation behavior in phosphate buffer at pH 8 assessed as increase in absorption spectra at 1.25 uM to 11.25 uM by UV-visible spectrophotometry; assay type: physicochemical; conditions: pH 8, 1.25 µM; summary of the method: as §4
[13] = Aggregation behavior in phosphate buffer at pH 8 assessed as increase in emission spectra at 1.25 uM to 11.25 uM by spectroflurometry; assay type: physicochemical; conditions: pH 8, 1.25 µM; summary of the method: as §4
Cytochrome P450 3A4 = Cytochrome P450 3A4 (Homo sapiens, UniProt P08684); test: Inhibition of recombinant human microsomal CYP3A4 expressed in baculovirus infected BTI-TN-5B1-4 cell microsomes using CYP/Luciferin as substrate pre-incubated for 30 mins followed by NADPH regeneration mixture addition and measured after 30 mins by Promega P450-Glo assay; assay type: ADME
Sequence of Cytochrome P450 3A4 (P08684 whole entry): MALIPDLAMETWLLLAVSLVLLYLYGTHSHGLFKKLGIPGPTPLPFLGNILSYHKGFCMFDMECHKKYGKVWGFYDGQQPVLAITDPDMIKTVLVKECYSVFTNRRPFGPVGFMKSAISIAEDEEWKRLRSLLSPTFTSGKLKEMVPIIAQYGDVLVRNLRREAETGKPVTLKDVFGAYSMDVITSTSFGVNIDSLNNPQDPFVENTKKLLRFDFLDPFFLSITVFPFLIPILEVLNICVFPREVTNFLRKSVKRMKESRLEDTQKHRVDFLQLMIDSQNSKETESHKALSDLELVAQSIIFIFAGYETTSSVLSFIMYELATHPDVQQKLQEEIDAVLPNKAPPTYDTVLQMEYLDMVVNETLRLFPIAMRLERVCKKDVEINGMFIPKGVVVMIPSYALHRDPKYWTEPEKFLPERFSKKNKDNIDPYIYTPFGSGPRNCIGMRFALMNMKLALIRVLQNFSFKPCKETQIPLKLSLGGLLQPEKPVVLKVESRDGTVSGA

Cytochrome P450 2C19 = Cytochrome P450 2C19 (Homo sapiens, UniProt P33261); test: Inhibition of recombinant human microsomal CYP2C19 expressed in baculovirus infected BTI-TN-5B1-4 cell microsomes using CYP/Luciferin as substrate pre-incubated for 30 mins followed by NADPH regeneration mixture addition and measured after 30 mins by Promega P450-Glo assay; assay type: ADME
Sequence of Cytochrome P450 2C19 (P33261 whole entry): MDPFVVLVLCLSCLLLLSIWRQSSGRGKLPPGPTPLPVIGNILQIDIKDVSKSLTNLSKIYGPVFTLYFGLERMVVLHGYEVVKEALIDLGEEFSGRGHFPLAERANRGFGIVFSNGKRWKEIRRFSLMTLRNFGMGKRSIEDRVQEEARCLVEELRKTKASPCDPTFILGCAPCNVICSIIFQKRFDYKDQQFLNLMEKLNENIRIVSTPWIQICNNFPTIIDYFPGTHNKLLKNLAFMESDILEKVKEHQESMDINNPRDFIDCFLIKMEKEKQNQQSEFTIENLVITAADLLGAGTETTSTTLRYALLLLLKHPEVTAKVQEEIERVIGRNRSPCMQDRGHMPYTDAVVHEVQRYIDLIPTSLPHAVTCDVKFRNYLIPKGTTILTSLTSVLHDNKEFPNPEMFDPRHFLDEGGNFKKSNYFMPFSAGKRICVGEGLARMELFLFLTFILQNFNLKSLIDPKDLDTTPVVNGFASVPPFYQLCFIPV

[14] = Total AUC in BALB/c mouse at 20 mg/kg, po by LC-MS/MS analysis; assay type: ADME, organism-based; parameters: dose 20 mg/kg, time AUCmax, route oral; conditions: in vivo; summary of the method: as §3
[15] = Cmax in BALB/c mouse at 20 mg/kg, po by LC-MS/MS analysis; assay type: ADME, organism-based; parameters: dose 20 mg/kg, route oral; conditions: in vivo; summary of the method: as §3
[16] = Tmax in BALB/c mouse at 20 mg/kg, po by LC-MS/MS analysis; assay type: ADME, organism-based; conditions: in vivo; summary of the method: as §3
Albumin [17] = target: T3, Albumin; test: Binding affinity to HSA assessed as emission maxima for free monomer at 1.25 uM to 11.25 uM by spectroflurometry; assay type: ADME; conditions: isolated protein; summary of the method: as §4
Cytochrome P450 2D6 = Cytochrome P450 2D6 (Homo sapiens, UniProt P10635); test: Inhibition of recombinant human microsomal CYP2D6 expressed in baculovirus infected BTI-TN-5B1-4 cell microsomes using CYP/Luciferin as substrate pre-incubated for 30 mins followed by NADPH regeneration mixture addition and measured after 30 mins by Promega P450-Glo assay; assay type: ADME
Sequence of Cytochrome P450 2D6 (P10635 whole entry): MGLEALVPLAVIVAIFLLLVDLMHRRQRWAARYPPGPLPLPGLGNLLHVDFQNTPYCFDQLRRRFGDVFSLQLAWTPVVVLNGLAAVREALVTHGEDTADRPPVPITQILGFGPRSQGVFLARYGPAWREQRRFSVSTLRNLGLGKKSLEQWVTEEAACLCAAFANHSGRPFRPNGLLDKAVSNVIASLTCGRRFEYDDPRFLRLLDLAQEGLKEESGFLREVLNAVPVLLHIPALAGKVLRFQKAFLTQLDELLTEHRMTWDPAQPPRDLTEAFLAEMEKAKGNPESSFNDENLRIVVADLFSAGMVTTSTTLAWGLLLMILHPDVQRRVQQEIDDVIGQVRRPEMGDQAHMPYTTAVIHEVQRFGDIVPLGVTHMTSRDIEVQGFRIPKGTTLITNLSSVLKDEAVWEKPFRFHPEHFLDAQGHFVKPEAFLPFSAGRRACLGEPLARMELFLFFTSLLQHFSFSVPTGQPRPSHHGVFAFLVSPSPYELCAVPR

[18] = Half life in BALB/c mouse at 1 mg/kg, iv by LC-MS/MS analysis; assay type: ADME, organism-based; conditions: in vivo; summary of the method: as §3
hERG = test: Selectivity ratio of IC50 for inhibition of human ERG to EC50 for antitrypanosomal activity against Trypanosoma brucei bloodstream form; assay type: toxicity; conditions: read-out: Ratio IC50/EC50
Albumin [19] = target: T3, Albumin; test: Binding affinity to HSA assessed as emission maxima for HSA-complexed monomer at 1.25 uM to 11.25 uM by spectroflurometry; assay type: ADME; conditions: isolated protein; summary of the method: as §4
Albumin [20] = target: T3, Albumin; test: Binding affinity to HSA assessed as absorption maxima for HSA-complexed monomer at 1.25 uM to 11.25 uM by UV-visible spectrophotometry; assay type: ADME; conditions: isolated protein; summary of the method: as §4
Cytochrome P450 2C9 = Cytochrome P450 2C9 (Homo sapiens, UniProt P11712); test: Inhibition of recombinant human microsomal CYP2C9 expressed in baculovirus infected BTI-TN-5B1-4 cell microsomes using CYP/Luciferin as substrate pre-incubated for 30 mins followed by NADPH regeneration mixture addition and measured after 30 mins by Promega P450-Glo assay; assay type: ADME
Sequence of Cytochrome P450 2C9 (P11712 whole entry): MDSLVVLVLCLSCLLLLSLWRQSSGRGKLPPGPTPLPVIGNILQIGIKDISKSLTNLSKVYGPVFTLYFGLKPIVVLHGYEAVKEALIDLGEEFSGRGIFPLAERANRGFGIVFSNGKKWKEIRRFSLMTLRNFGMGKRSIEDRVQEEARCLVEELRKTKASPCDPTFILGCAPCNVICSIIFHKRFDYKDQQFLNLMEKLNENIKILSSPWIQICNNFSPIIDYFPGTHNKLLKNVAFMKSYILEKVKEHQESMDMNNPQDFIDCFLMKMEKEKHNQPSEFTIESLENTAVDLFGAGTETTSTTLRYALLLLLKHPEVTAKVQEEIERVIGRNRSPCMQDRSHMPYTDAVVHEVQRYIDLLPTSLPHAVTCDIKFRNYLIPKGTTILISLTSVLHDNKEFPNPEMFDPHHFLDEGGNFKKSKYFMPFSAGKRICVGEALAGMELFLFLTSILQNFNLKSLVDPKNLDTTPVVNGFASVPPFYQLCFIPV

Albumin [21] = target: T3, Albumin; test: Binding affinity to HSA assessed as emission maxima for aggregate at 1.25 uM to 11.25 uM by spectroflurometry; assay type: ADME; conditions: isolated protein; summary of the method: as §4
[22] = Tmax in BALB/c mouse at 1 mg/kg, iv by LC-MS/MS analysis; assay type: ADME, organism-based; conditions: in vivo; summary of the method: as §3
Albumin [23] = target: T3, Albumin; test: Binding affinity to HSA assessed as absorption maxima for aggregate at 1.25 uM to 11.25 uM by UV-visible spectrophotometry; assay type: ADME; conditions: isolated protein; summary of the method: as §4
[24] = Cmax in BALB/c mouse at 1 mg/kg, iv by LC-MS/MS analysis; assay type: ADME, organism-based; parameters: dose 1 mg/kg, route intravenous; conditions: in vivo; summary of the method: as §3
[25] = Half life in BALB/c mouse at 20 mg/kg, po by LC-MS/MS analysis; assay type: ADME, organism-based; conditions: in vivo; summary of the method: as §3

SMILES: O=c1c(O)c(-c2ccc3c(c2)OCO3)oc2ccc(F)cc12
CC50 [1]: 12.5 to 25 µM | inhibition of growth at 10 µM (Trypanosoma brucei [2]): 7% | inhibition (INH) [3]: Not Active | Activity (786-0): Non-Toxic

SMILES: Cc1ccc2c(=O)c(O)c(-c3ccc4c(c3)OCO4)oc2c1
CC50 [1]: 12.5 to 25 µM | inhibition of growth at 10 µM (Trypanosoma brucei [2]): 99% | inhibition (INH) [3]: Not Active | EC50 (Trypanosoma brucei [4]): 0.4 µM | Activity (786-0): Non-Toxic | selectivity ratio [5]: 31

SMILES: COc1ccc2c(=O)c(OC(=O)C3CCCCC3)c(-c3ccc4c(c3)OCO4)oc2c1
CC50 [1]: 12.5 to 25 µM | inhibition of growth at 10 µM (Trypanosoma brucei [2]): 98% | inhibition (INH) [3]: Not Active | EC50 (Trypanosoma brucei [4]): 0.5 µM | Activity (786-0): Non-Toxic | selectivity ratio [5]: 25

SMILES: CCCCC(=O)Oc1c(-c2ccc3c(c2)OCO3)oc2cc(OC)ccc2c1=O
CC50 [1]: < 12.5 µM | inhibition of growth at 10 µM (Trypanosoma brucei [2]): 100% | inhibition (INH) [3]: Not Active | EC50 (Trypanosoma brucei [4]): 0.6 µM | Activity (786-0): Non-Toxic | selectivity ratio [5]: 22

SMILES: COc1ccc2c(=O)c(O)c(-c3ccc4c(c3)OCCO4)oc2c1
CC50 [1]: 50 to 100 µM | inhibition of growth at 10 µM (Trypanosoma brucei [2]): 71% | inhibition (INH) [3]: Not Active | EC50 (Trypanosoma brucei [4]): > 10 µM | Activity (786-0): Non-Toxic

SMILES: O=c1c(O)c(-c2ccc3c(c2)OCO3)oc2ccccc12
CC50 [1]: 12.5 to 25 µM | inhibition of growth at 10 µM (Trypanosoma brucei [2]): 100% | inhibition (INH) [3]: Not Active | EC50 (Trypanosoma brucei [4]): 2.9 µM | Activity (786-0): Non-Toxic | selectivity ratio [5]: 4

SMILES: O=c1c(O)c(-c2ccc3c(c2)OCO3)oc2ccc(Cl)cc12
CC50 [1]: < 12.5 µM | inhibition of growth at 10 µM (Trypanosoma brucei [2]): 13% | inhibition (INH) [3]: Not Active | Activity (786-0): Non-Toxic

More lines, main results first:

EC50 (Trypanosoma brucei [4]): 0.5 µM
SMILES: COc1ccc2c(=O)c(OC(=O)C(C)C)c(-c3ccc4c(c3)OCO4)oc2c1
viability at 48 h, 10 µM [6]: < 0% | CC50 [1]: < 12.5 µM | inhibition of growth at 10 µM (Trypanosoma brucei [2]): 98% | inhibition (INH) [3]: Not Active | Activity (786-0): Non-Toxic | selectivity ratio [5]: 24

EC50 (Trypanosoma brucei [4]): > 10 µM
SMILES: CCCOc1c(-c2ccc3c(c2)OCO3)oc2cc(OC)ccc2c1=O
CC50 [1]: 12.5 to 25 µM | inhibition of growth at 10 µM (Trypanosoma brucei [2]): 20% | inhibition (INH) [3]: Not Active | Activity (786-0): Non-Toxic

AUC [7]: 9.99 µM·h | Ke [8]: 1.8 ×10⁵ /M | IC50 (Cytochrome P450 1A2): 0.4 µM | Activity (Albumin [9]): 360 nm | Kb (Albumin [10]): 2.5 ×10⁵ /M | Activity [12]: Active | Activity [13]: Active | IC50 (Cytochrome P450 3A4): 6 µM | IC50 (Cytochrome P450 2C19): 1.5 µM | AUC [14]: 8.65 µM·h | Cmax [15]: 910 nM | Tmax [16]: 0.5 h | Activity (Albumin [17]): 475 nm | IC50 (Cytochrome P450 2D6): 0.05 µM | half-life [18]: 19.8 h | Activity (Albumin [19]): 540 nm | Activity (Albumin [20]): 360 nm | IC50 (Cytochrome P450 2C9): 1.6 µM | Activity (Albumin [21]): 560 nm | Tmax [22]: 1 h | Activity (Albumin [23]): 325 nm | Cmax [24]: 1080 nM | half-life [25]: 45.4 h
SMILES: COc1ccc2c(=O)c(O)c(-c3ccc4c(c3)OCO4)oc2c1
IC50 [11]: > 100 µM | CC50 [1]: > 100 µM | inhibition (INH) [3]: Not Active | selectivity ratio (hERG): > 250 | Activity (786-0): Non-Toxic | selectivity ratio [5]: 250

EC50 (Trypanosoma brucei [4]): 0.3 µM
SMILES: COc1ccc2c(=O)c(OC(C)=O)c(-c3ccc4c(c3)OCO4)oc2c1
CC50 [1]: < 12.5 µM | inhibition of growth at 10 µM (Trypanosoma brucei [2]): 100% | inhibition (INH) [3]: Not Active | Activity (786-0): Non-Toxic | selectivity ratio [5]: 46
